Assay results reported in article PMC11191573 (ACS Omega, 2024).

Tests used:
Aβ1–42 [1] = target: T1, Aβ1–42 (Homo sapiens, UniProt P05067); experiment: ThT assay of Aβ1–42 aggregation; type: biochemical; conditions: for Time course of RFU (curve shape) at lower concentrations: 25 and 50 μM constituent, data not shown; for Concentration dependence of activity in ThT assay: 25, 50, 100 μM
Method in brief: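 Aβ1−42 was dissolved in 2 mM NaOH, lyophilized, then taken up in 20 mM phosphate buffer pH 7.4. Final concentrations were 50 μM Aβ1−42, 200 μM ThT and 100 μM constituent (25 and 50 μM for concentration dependence). Fluorescence (Ex 440/Em 484 nm) was read every 5 min for 3 h at 37 °C and blank-subtracted. Phenol red was the positive control and Aβ alone the negative. IC50 came from sigmoidal fitting. Mean ± SD, n = 3.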

Aβ1–42 [2] = target: T1, Aβ1–42; experiment: Transmission electron microscopy of Aβ1–42 fibrils after ThT assay; type: biochemical; conditions: 100 μM constituent, 50 μM Aβ1–42, 3 h incubation
Method in brief: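 After the 3 h, 37 °C ThT assay (50 μM Aβ1−42, 100 μM constituent), 10 μL was spotted on a copper grid. It was stained with 2% aqueous uranyl acetate, blotted, air-dried and imaged by TEM at 120 kV.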

Aβ1–42 [3] = target: T1, Aβ1–42; experiment: PICUP oligomerization assay; type: biochemical; conditions: 50 μM constituent (final), 25 μM Aβ
Aβ1–42 [4] = target: T1, Aβ1–42; experiment: FTIR spectroscopy of Aβ1–42 secondary structure; type: biochemical; conditions: after ThT assay, mixed with Aβ1–42
Method in brief: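 Samples came from completed ThT assays (50 μM Aβ1−42 ± 100 μM constituent, 37 °C, 3 h). 15 μL was dried on a diamond ATR prism at 25 °C, repeated twice. ATR-FTIR spectra were taken over 1500–1700 cm−1 with 100 s integration. The area under the parallel β-sheet absorbance band was integrated. Mean ± SD, n = 3; Dunnett's test.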

Aβ1–42 fibrils = Aβ1–42 fibrils (Homo sapiens, UniProt P05067); experiment: Aβ fibril destabilization assay; type: biochemical; conditions: 100 μM constituent, 50 μM Aβ1–42 fibrils, 37 °C, 5 h
Aβ1–42 fibrils, sequence (P05067 672-713): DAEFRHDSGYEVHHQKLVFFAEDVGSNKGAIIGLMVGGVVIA
Method in brief: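 Aβ1−42 was pre-aggregated at 37 °C for 2 days, and fibril formation was confirmed by 1 h of stable ThT RFU. Constituent was then added (100 μM final; 50 μM Aβ1−42) and ThT fluorescence (Ex/Em 440/484 nm) was read for 5 h at 37 °C as in the aggregation assay. AUC was calculated. Mean ± SD, n = 3; Dunnett's test.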

[5] = test system: IL 1B mRNA in THP-1 cells; experiment: RT-qPCR of IL 1B in Aβ1–42-stimulated THP-1 cells; type: cell-based, human; conditions: 10 μM Aβ1–42, 24 h; ARA 0.1 μM, LPC 10 μM, LTN 0.1 μM, POA 10 μM, ZX 1 μM
TNF mRNA in THP-1 cells = experiment: RT-qPCR of TNF in Aβ1–42-stimulated THP-1 cells; type: cell-based, human; conditions: 10 μM Aβ1–42, 24 h; ARA 0.1 μM, LPC 10 μM, LTN 0.1 μM, POA 10 μM, ZX 1 μM
THP-1 cells = experiment: MTT assay; type: cell-based, human; conditions: 0, 0.1, 1 or 10 μM tested, 24 h
Method in brief: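 THP-1 cells were plated at 5 × 10^4 cells/well and cultured 24 h at 37 °C. Medium containing 0, 0.1, 1 or 10 μM constituent was added for a further 24 h. Viability was measured with an MTT kit per the manufacturer's protocol and used to set nontoxic working concentrations.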

[6] = test system: IL 1B protein in THP-1 cell culture media; experiment: ELISA of IL 1B in supernatant of Aβ1–42-stimulated THP-1 cells; type: cell-based, human; conditions: 10 μM Aβ1–42, 24 h; LTN 0.1 μM
Method in brief: (§1)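 THP-1 cells were seeded at 5 × 10^5 cells/mL and differentiated to adherent macrophage-like cells (24 h). They were rested 24 h at 37 °C in RPMI-1640/10% FBS/1% P/S, then stimulated with 10 μM Aβ1−42 ± constituent for 24 h. Supernatant was assayed with human IL-1β or TNF-α sandwich ELISA kits, reading A450 and converting to pg/mL. Mean ± SE, n = 3; Tukey's test.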

[7] = test system: TNF protein in THP-1 cell culture media; experiment: ELISA of TNF in supernatant of Aβ1–42-stimulated THP-1 cells; type: cell-based, human; conditions: 10 μM Aβ1–42, 24 h; LTN 0.1 μM
Method in brief: as §1

Aβ = conditions: previously shown; cited from earlier work
Caco-2 cells = conditions: in vitro; cited from earlier work
[8] = monkeys, after feeding; cited from earlier work
Aβ1–42 [9] = target: T1, Aβ1–42; conditions: previous paper; cited from earlier work

T1 sequence (P05067 672-713): as above

Compound | IC50 (Aβ1–42 [1]) [µM] | RFU at start of ThT assay (Aβ1–42 [1]; 100 μM ARA, 50 μM Aβ1–42) | Time course of RFU (curve shape) at lower concentrations (Aβ1–42 [1]) | Inhibition of Aβ1–42 aggregation observed by TEM (Aβ1–42 [2]) | Inhibition of Aβ1–42 oligomerization (PICUP) (Aβ1–42 [3]) | AUC of absorbances in the range of 1615–1645 cm^–1 (parallel β-sheet) (Aβ1–42 [4]) | RFU of ThT during incubation with preformed Aβ1–42 fibrils (Aβ1–42 fibrils) | IL 1B mRNA induced by Aβ1–42 [5] | TNF mRNA induced by Aβ1–42 (TNF mRNA in THP-1 cells) | Optimal (nontoxic) concentration determined by MTT assay (THP-1 cells) [µM] | Concentration dependence of activity in ThT assay (Aβ1–42 [1]) | Protein concentration of IL 1B in the supernatant [6] | Protein concentration of TNF in the supernatant [7] | Inhibition of Aβ aggregation (Aβ) | Intestinal absorption of LTN in the presence of LPC (Caco-2 cells) | Concentration of LTN in the brains [8] | Morphology of Aβ fibrils by TEM (Aβ1–42 [2]) | Effect on Aβ1–42 aggregation (Aβ1–42 [9])
CCCCC/C=C\C/C=C\C/C=C\C/C=C\CCCC(=O)O [ARA, arachidonic acid] | 37.4 | approximately 25 RFU | did not improve | inhibited Aβ1–42 aggregation | did not inhibit oligomerization | decrease | remained unchanged | not suppressed | not suppressed | 0.1 |  |  |  |  |  |  |  | 
CC1=C[C@H](O)CC(C)(C)[C@H]1/C=C/C(C)=C/C=C/C(C)=C/C=C/C=C(C)/C=C/C=C(C)/C=C/C1=C(C)C[C@@H](O)CC1(C)C [LTN, lutein] | 74 |  | sigmoidal curve | inhibited the Aβ1–42 aggregation the most | did not inhibit oligomerization | particular decrease | remained unchanged | suppressed | suppressed | 0.1 | concentration-dependent | suppressed | no difference was observed | inhibit Aβ aggregation | increases | increases |  | 
CCCCCC/C=C\CCCCCCCC(=O)O [POA, palmitoleic acid] |  |  |  | inhibited Aβ1–42 aggregation | inhibited oligomerization |  | decreased | not suppressed | not suppressed | 10 | no concentration dependence |  |  |  |  |  | amorphous | 
CC1=C(/C=C/C(C)=C/C=C/C(C)=C/C=C/C=C(C)/C=C/C=C(C)/C=C/C2=C(C)C[C@@H](O)CC2(C)C)C(C)(C)C[C@H](O)C1 [ZX, zeaxanthin] |  |  |  | inhibited Aβ1–42 aggregation | inhibited oligomerization | decrease | remained unchanged | not suppressed | not suppressed | 1 |  |  |  | inhibit Aβ aggregation |  |  |  | 
L-α-lysophosphatidylcholine [LPC] |  |  | did not improve | inhibited Aβ1–42 aggregation |  | particular decrease | remained unchanged | not suppressed | not suppressed | 10 |  |  |  |  |  |  |  | facilitates Aβ1–42 aggregation
